Here are results for 25 compounds from ChEMBL document CHEMBL1240409, “Design, synthesis and evaluation of (E)-alpha-benzylthio chalcones as novel inhibitors of BCR-ABL kinase” (Bioorg Med Chem, 2010).

One assay concerns K562. Kind of assay: Growth inhibition of human K562 cells expressing p210Bcr/Abl after 96 hrs by trypan blue exclusion assay. In kind it is functional, cell-based. Conditions: K562, 96 h. The gist of the method: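 K562 cells were kept in RPMI with 10% FBS and penicillin–streptomycin at 37 °C under 5% CO2. Cells were seeded at 1 × 10^5 cells/mL with a range of compound concentrations, using DMSO as the negative control. After 96 h, viability was counted by Trypan blue exclusion and expressed as percent of DMSO control to derive GI50.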

The next assay has as its system DU-145. The assay is described as follows: Growth inhibition of human DU145 cells after 96 hrs by trypan blue exclusion assay. In kind it is functional. Particulars: DU-145, 96 h.

As a reminder, the GI50 is the concentration giving 50% growth inhibition. A high value points to lower sensitivity of the cells. In the case of `O=C(/C(=C\c1ccc(O)c([N+](=O)[O-])c1)S(=O)(=O)Cc1ccccc1Cl)c1ccc(Cl)cc1`, the GI50 in the assay on K562 and with DU-145 was 10 µM in each case.
As for `Cc1ccc(/C=C(\C(=O)c2ccc(Cl)cc2)S(=O)(=O)Cc2ccc(Cl)cc2Cl)s1`, the GI50 worked out at 25 µM with K562 and 10 µM in the assay with DU-145.
On the same counts, the results for `COc1cc(OC)c(/C=C(/Sc2ccc(C)cc2)C(=O)c2ccc(Br)cc2)c(OC)c1` are 50 µM and above 100 µM.
Consider `COc1ccc(/C=C(/Sc2ccc(Br)cc2)C(=O)c2ccc(Br)cc2)c(F)c1`, for which the values for the concentration for 50% growth inhibition (GI50) with K562 and in the assay with DU-145 were 1 µM and 20 µM, respectively.
`O=C(O)c1ccc(C(=O)/C(=C\c2ccccc2F)SCc2ccc(Br)cc2)cc1`: the GI50 in the assay with K562 and in the assay on DU-145 was 10 µM each time.
Consider `Cc1ccc(S/C(=C/c2c[nH]c3ccc(Cl)cc23)C(=O)c2ccc(Cl)cc2)cc1`, for which the GI50 in the assay on K562 and in the assay with DU-145 was 1 µM each time.
With `CSc1ccc(/C=C(/SCc2ccc(Cl)cc2)C(=O)c2ccc(C(=O)O)cc2)cc1`, the concentration for 50% growth inhibition (GI50) with K562 and in the assay on DU-145 was above 100 µM in each case.
For the compound `COc1ccc(/C=C(\C(=O)c2ccc(Cl)cc2)S(=O)(=O)Cc2ccc(Cl)cc2)c(OC)c1OC`, the GI50 was found to be 1 µM in the assay on K562 and 10 µM with DU-145.
In the case of `Cc1ccc(S(=O)(=O)/C(=C/c2ccccc2F)C(=O)c2ccc(Cl)cc2)cc1`, the concentration for 50% growth inhibition (GI50) came out at 1 µM with K562 and 2.5 µM in the assay on DU-145.
For the compound `COc1ccc(C(=O)/C(=C\c2ccc(Br)cc2)Sc2ccc(F)cc2)cc1`, the concentration for 50% growth inhibition (GI50) with K562 and in the assay with DU-145 was above 100 µM in each case.
`O=C(/C(=C\c1c[nH]c2ccccc12)S(=O)(=O)c1ccc(Br)cc1)c1ccc(Br)cc1`: the GI50 with K562 and in the assay with DU-145 was 25 µM each time.
In the case of `COc1cc(OC)c(/C=C(\C(=O)c2ccc(Br)cc2)S(=O)(=O)Cc2ccc(Cl)cc2)c(OC)c1`, the GI50 in the assay on K562 and with DU-145 was 25 µM throughout.
With `COc1ccc(/C=C(\C(=O)c2ccc(Br)cc2)S(=O)(=O)c2ccc(Br)cc2)c(F)c1`, the results for the 50% growth inhibitory concentration (GI50) in the assay with K562 and in the assay on DU-145 were 1 µM and 10 µM, respectively.
For the compound `O=C(O)c1ccc(C(=O)/C(=C\c2ccc(Br)cc2)SCc2ccc(F)cc2)cc1`, the GI50 in the assay on K562 and in the assay with DU-145 was above 100 µM throughout.
For `CCOc1ccc(/C=C(/Sc2ccccc2Cl)C(=O)c2ccc(Cl)cc2)cc1OC`, the GI50 with K562 is 1 µM; in the assay on DU-145, 50 µM.
As to `Cc1ccc(S/C(=C/c2ccc(Oc3ccccc3)cc2)C(=O)c2ccc(Cl)cc2)cc1`, the GI50 in the assay on K562 and with DU-145 was 10 µM in each case.
As for `CSc1ccc(/C=C(\C(=O)c2ccc(Br)cc2)S(=O)(=O)Cc2ccc(C)cc2)cc1`, the GI50 in the assay on K562 and with DU-145 was 10 µM in each case.
For the compound `O=C(/C(=C\c1ccc(F)cc1C(F)(F)F)SCc1ccc(F)cc1)c1ccc(Br)cc1`, the concentration for 50% growth inhibition (GI50) with K562 and in the assay with DU-145 was 10 µM in each case.
Turning to `CCOc1ccc(/C=C(/SCc2ccc(Cl)c(Cl)c2)C(=O)c2ccc(Cl)cc2)cc1OC`, the GI50 with K562 worked out at 1 µM; with DU-145, 25 µM.
Consider `O=C(/C(=C\c1ccc(Br)cc1)Sc1ccc(Br)cc1)c1ccc(Br)cc1`, for which the figures for the 50% growth inhibitory concentration (GI50) in the assay on K562 and in the assay on DU-145 were 2.5 µM and 1 µM, respectively.
On to `O=C(/C(=C\c1ccc(Br)cc1)S(=O)(=O)c1ccccc1Br)c1ccc(Br)cc1`, for which the 50% growth inhibitory concentration (GI50) with K562 and with DU-145 was 1 µM throughout.
`O=C(/C(=C\c1ccc(O)c(Br)c1)Sc1ccc(Br)cc1)c1c(F)c(F)c(F)c(F)c1F`: the GI50 in the assay with K562 and in the assay on DU-145 was 1 µM in each case.
Regarding `O=C(/C(=C\c1ccc(Br)cc1)S(=O)(=O)Cc1ccc(F)cc1)c1ccc(Cl)cc1`, the GI50 was 50 µM with K562 and above 100 µM with DU-145.
On the same counts, the results for `CCOc1ccc(/C=C(\C(=O)c2ccc(Br)cc2)S(=O)(=O)c2ccc(C)cc2)cc1OC` are 1 µM and 1 µM.
Take `O=C(/C(=C\c1ccc([N+](=O)[O-])c(O)c1)SCc1ccc(Br)cc1)c1ccc([N+](=O)[O-])c(Cl)c1`: the GI50 in the assay on K562 and with DU-145 was 1 µM each time.
